Source: PubChem BioAssay (Broad Institute)
The list is not random: actives were taken first. Their share in the collection is about 5.8%.
T cruzi growth-1: blocks T. cruzi growth in NIH3T3 culture; T. cruzi beta-gal in NIH3T3, GalScreen luminescence, 90 h; inhibition, % at 8.34 µM; actives 5.9% (n = 77,000);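 active means mean inhibition above about 93%, with at least 55% of replicates each passing it, limit read from the data, passing the limit was not always enough; inconclusive means only one of those two conditions holds; inactive means neither condition holds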
GASC1 inh: KDM4C (human) demethylase inhibition | GST-KDM4C 2-372, H3K9me3 peptide, LANCE TR-FRET | actives 0.15% (n = 96,000) | inhibition, % at 12.5 µM;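 active means mean replicate inhibition above about 25%, with at least 55% of replicates also reaching it, limit read from the data, passing the limit was not always enough; inconclusive means only one of those two conditions met; inactive means neither condition met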
Target sequence (Q9H3R0 2-372 limits assumed): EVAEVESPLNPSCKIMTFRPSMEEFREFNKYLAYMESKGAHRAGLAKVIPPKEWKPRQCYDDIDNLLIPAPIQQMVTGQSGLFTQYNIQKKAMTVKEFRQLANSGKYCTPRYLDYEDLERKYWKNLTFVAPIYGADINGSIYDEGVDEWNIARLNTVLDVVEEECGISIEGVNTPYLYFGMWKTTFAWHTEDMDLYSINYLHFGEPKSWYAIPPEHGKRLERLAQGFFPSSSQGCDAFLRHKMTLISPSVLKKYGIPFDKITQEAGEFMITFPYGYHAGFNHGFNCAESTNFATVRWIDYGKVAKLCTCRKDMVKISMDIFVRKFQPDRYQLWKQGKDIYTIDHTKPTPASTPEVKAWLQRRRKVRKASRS
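Material: N-terminal GST-fused human GASC-1 (KDM4C) fragment, residues 2-372. Input: 10 nM enzyme. Incubation: enzyme reaction 30 min, then detection 60 min, both room temperature. Doses: one test concentration per compound. Read-out basis: inhibition from TR-FRET ratio decrease. Detection: LANCE TR-FRET, excitation 340 nm, emissions 618 and 671 nm.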
Pf Dd2 inh: P. falciparum Dd2 growth inhibition | SYBR Green, 72 h; stronger effect = lower value | activity change, % at 10 µM | actives 2.3% (n = 94,000); in the data active means activity change below about -80%; inconclusive means no clear call, values can overlap the other calls
IDH1 R132H inh: inhibitors of human IDH1 R132H; IDH1 R132H reductase, diaphorase/resazurin fluorescence, 60 min; inhibition, % at 10 µM; actives 0.18% (n = 70,000); in the data active means inhibition above about 34%; inconclusive means no clear call, values can overlap the other calls; inactive means below about 11%
Target sequence (O75874 whole entry R132H): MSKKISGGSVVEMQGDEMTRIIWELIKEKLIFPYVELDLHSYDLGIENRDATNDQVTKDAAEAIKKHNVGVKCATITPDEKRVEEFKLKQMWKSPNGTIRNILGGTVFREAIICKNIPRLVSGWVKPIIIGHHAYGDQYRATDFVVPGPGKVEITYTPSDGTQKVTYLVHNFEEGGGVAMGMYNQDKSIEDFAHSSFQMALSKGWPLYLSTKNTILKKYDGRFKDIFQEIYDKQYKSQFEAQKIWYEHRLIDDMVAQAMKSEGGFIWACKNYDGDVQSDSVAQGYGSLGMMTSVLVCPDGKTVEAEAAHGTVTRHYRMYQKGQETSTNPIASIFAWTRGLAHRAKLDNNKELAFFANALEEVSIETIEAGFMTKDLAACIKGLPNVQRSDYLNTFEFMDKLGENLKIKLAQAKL
T cruzi growth-2: blocks T. cruzi growth in NIH3T3 host cells; inhibition, % at 8.35 µM; T. cruzi beta-gal in NIH3T3, GalScreen luminescence, 90 h; shares compounds with T cruzi growth-1; AID 651739; actives 72% (n = 5,600);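 active means mean replicate inhibition above about 95% and at least 55% of replicates individually reaching it, limit read from the data; inconclusive means only one of the two criteria is met; inactive means neither criterion is met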
T cruzi growth-3: Trypanosoma cruzi proliferation inhibition | shares compounds with T cruzi growth-1 | T. cruzi beta-gal in NIH3T3, GalScreen luminescence, 90 h | inhibition, % at 2.09 µM | actives 21% (n = 5,600);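 active means mean inhibition above about 95%, with at least 55% of replicates also reaching it, limit read from the data; inconclusive means meets just one of the two conditions; inactive means meets neither condition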
NIH3T3 tox: cytotoxicity in mouse NIH/3T3 fibroblasts | cytotoxicity (signal decrease), % at 8.35 µM | AID 651742 | shares compounds with T cruzi growth-1 | actives 14% (n = 5,600) | NIH/3T3 viability, CellTiter-Glo ATP luminescence, 90 h;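 active means mean signal decrease across replicates above about 35% based on untreated-well scatter, with enough replicates individually passing, limit read from the data; inconclusive means no rule stated though some were filed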
NIH3T3 tox 2: kills mouse NIH/3T3 fibroblasts | actives 56% (n = 5,600) | inhibition, % at 24.9 µM | shares compounds with T cruzi growth-1 | NIH/3T3 viability, CellTiter-Glo ATP luminescence, 90 h;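 active means mean loss of cell viability signal at or above a set limit, and enough replicates individually reaching it; inconclusive means meets only the mean limit or only the replicate share; inactive means meets neither condition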
Each line names hits and unclear results; the compound was inactive in the other large screens (follow-up assays come after a bar, where shown).

O=C(NCC[C@@H]1CC[C@@H](NS(=O)(=O)c2cccc(Cl)c2)[C@@H](CO)O1)c1cnccn1	none
C[C@@H]1CCCCO[C@@H](CN(C)Cc2ccc3c(c2)OCO3)[C@H](C)CN([C@H](C)CO)C(=O)c2cc(NC(=O)Nc3ccc(C(F)(F)F)cc3)ccc2O1	T cruzi growth-1 119.3 (no result: IDH1 R132H inh) | T cruzi growth-2 101.8 | T cruzi growth-3 109.8 | NIH3T3 tox inactive | NIH3T3 tox 2 104.2
Cc1noc(C)c1S(=O)(=O)Nc1ccc2c(c1)C(=O)N([C@H](C)CO)C[C@H](C)[C@@H](CN(C)Cc1ccc(C(F)(F)F)cc1)OCCCC[C@H](C)O2	T cruzi growth-1 100 (no result: IDH1 R132H inh) | T cruzi growth-2 110 | T cruzi growth-3 107 | NIH3T3 tox inactive | NIH3T3 tox 2 105
C[C@@H]1CCCCO[C@H](CN(C)Cc2ccc(C(F)(F)F)cc2)[C@H](C)CN([C@@H](C)CO)C(=O)c2cc(NC(=O)Nc3ccccc3)ccc2O1	none (no result: IDH1 R132H inh)
CCCN(C)C[C@@H]1Oc2cc(C#Cc3ccccc3F)ccc2S(=O)(=O)N([C@@H](C)CO)C[C@@H]1C	T cruzi growth-1 inconclusive | T cruzi growth-2 112 | T cruzi growth-3 inactive | NIH3T3 tox inactive | NIH3T3 tox 2 106
CCCNC(=O)[C@@H]1[C@@H](CO)[C@@H]2Cn3c(ccc(C4=CCCC4)c3=O)[C@H]1N2C(C)=O	T cruzi growth-1 105.6 (no result: IDH1 R132H inh) | T cruzi growth-2 108.5 | T cruzi growth-3 inactive | NIH3T3 tox inactive | NIH3T3 tox 2 inactive
O=C(C1CCC1)N1CCCCN2[C@@H](CO)[C@H](c3ccc(-c4ccncc4)cc3)[C@@H]2C1	T cruzi growth-1 inconclusive (no result: IDH1 R132H inh) | T cruzi growth-2 102 | T cruzi growth-3 inactive | NIH3T3 tox inactive | NIH3T3 tox 2 inconclusive
C/C=C/c1ccc2c(c1)O[C@H](CN(C)Cc1cccnc1)[C@H](C)CN([C@@H](C)CO)S2(=O)=O	T cruzi growth-1 inconclusive | T cruzi growth-2 inactive | T cruzi growth-3 inactive | NIH3T3 tox inactive | NIH3T3 tox 2 inactive
COc1ccc(-c2ccc([C@@H]3[C@H](CO)N4CCCCN(C(=O)NC(C)C)C[C@@H]34)cc2)cc1	T cruzi growth-1 109 (no result: IDH1 R132H inh) | T cruzi growth-2 108 | T cruzi growth-3 inactive | NIH3T3 tox inactive | NIH3T3 tox 2 45
C[C@@H]1CN([C@@H](C)CO)C(=O)c2cc(-c3cccc(C#N)c3)cnc2O[C@H]1CN(C)Cc1ccncc1	none
C[C@H]1CN([C@@H](C)CO)C(=O)c2cc(NS(=O)(=O)c3ccccc3)ccc2O[C@H]1CN(C)Cc1ccc(C(F)(F)F)cc1	T cruzi growth-1 inconclusive | T cruzi growth-2 106 | T cruzi growth-3 inactive | NIH3T3 tox inactive | NIH3T3 tox 2 inactive
COc1ccc(NC(=O)Nc2ccc3c(c2)C(=O)N([C@H](C)CO)C[C@H](C)[C@@H](CN(C)C(=O)Nc2ccc4c(c2)OCO4)OCCCC[C@H](C)O3)cc1	none
COc1ccc(S(=O)(=O)N(C)C[C@H]2Oc3ccc(NC(=O)NC(C)C)cc3CC(=O)N([C@H](C)CO)C[C@@H]2C)cc1	none
CCCNC(=O)[C@@H]1[C@@H](CO)[C@@H]2Cn3c(ccc(-c4cccc(OC)c4)c3=O)[C@H]1N2CCC	T cruzi growth-1 100.2 (no result: IDH1 R132H inh) | T cruzi growth-2 inactive | T cruzi growth-3 inactive | NIH3T3 tox inactive | NIH3T3 tox 2 inactive
C[C@@H]1CCCCO[C@H](CN(C)C(=O)c2ccccc2)[C@H](C)CN([C@H](C)CO)C(=O)c2cc(NS(=O)(=O)c3ccc(Cl)cc3)ccc2O1	none
CN(C)CC(=O)Nc1ccc2c(c1)[C@H]1C[C@@H](CC(=O)N3CCc4ccccc4C3)O[C@H](CO)[C@H]1O2	T cruzi growth-1 105 | T cruzi growth-2 inactive | T cruzi growth-3 inactive | NIH3T3 tox inactive | NIH3T3 tox 2 inactive
C[C@@H]1CN([C@H](C)CO)C(=O)c2c(c3ccccc3n2C)-c2ccccc2CO[C@@H]1CN(C)C	T cruzi growth-1 inconclusive | T cruzi growth-2 inactive | T cruzi growth-3 inactive | NIH3T3 tox inactive | NIH3T3 tox 2 inactive
CC(C)NC(=O)N1[C@H](C#N)[C@@H](c2ccc(C#CC3CC3)cc2)[C@@H]1CO	T cruzi growth-1 inconclusive (no result: IDH1 R132H inh) | T cruzi growth-2 109 | T cruzi growth-3 inactive | NIH3T3 tox inactive | NIH3T3 tox 2 inactive
C[C@@H]1CCCCO[C@H](CN(C)Cc2ccc3c(c2)OCO3)[C@@H](C)CN([C@H](C)CO)C(=O)c2cc(NC(=O)Nc3ccc(C(F)(F)F)cc3)ccc2O1	T cruzi growth-1 inconclusive | T cruzi growth-2 inactive | T cruzi growth-3 112.6 | NIH3T3 tox inactive | NIH3T3 tox 2 101.7
C[C@H](CO)N1C[C@H](C)[C@H](CN(C)C(=O)Nc2ccccc2)Oc2ccc(N(C)C)cc2C1=O	none (no result: T cruzi growth-1)
C[C@H](CO)N1C[C@H](C)[C@H](CN(C)C(=O)Nc2ccc3c(c2)OCO3)Oc2cc(C#Cc3ccccc3)ccc2S1(=O)=O	T cruzi growth-1 131 | T cruzi growth-2 108 | T cruzi growth-3 inactive | NIH3T3 tox inactive | NIH3T3 tox 2 inactive
COc1ccc2c3c([nH]c2c1)[C@@H](CO)N(Cc1ccc(F)cc1)CC31CCN(C(C)=O)CC1	none (no result: T cruzi growth-1, GASC1 inh, IDH1 R132H inh)
COc1cccc(NC(=O)N(C)C[C@@H]2Oc3ncc(C#Cc4ccc(F)cc4)cc3C(=O)N([C@@H](C)CO)C[C@H]2C)c1	T cruzi growth-1 112.7 (no result: IDH1 R132H inh) | T cruzi growth-2 111.9 | T cruzi growth-3 111.0 | NIH3T3 tox inactive | NIH3T3 tox 2 inactive
Cc1ccccc1S(=O)(=O)N1CC[C@@H]2[C@@H](CO)Nc3ccc(-c4cccc(C#N)c4)cc3[C@@H]21	none (no result: IDH1 R132H inh)
CNC[C@H]1OCCCC[C@H](C)Oc2ccc(NS(C)(=O)=O)cc2C(=O)N([C@@H](C)CO)C[C@@H]1C	T cruzi growth-1 101 | T cruzi growth-2 inactive | T cruzi growth-3 inactive | NIH3T3 tox inactive | NIH3T3 tox 2 inactive
CCCC#Cc1ccc2c(c1)O[C@@H](CN(C)C(=O)c1ccccc1F)[C@H](C)CN([C@@H](C)CO)S2(=O)=O	T cruzi growth-1 112, Pf Dd2 inh -81 | T cruzi growth-2 104 | T cruzi growth-3 inactive | NIH3T3 tox inactive | NIH3T3 tox 2 85
C[C@H](CO)N1C[C@H](C)[C@H](CN(C)C(=O)Cc2ccccc2)OCc2ccccc2-c2c(n(C)c3ccccc23)C1=O	none
C[C@@H]1CN([C@@H](C)CO)C(=O)c2cccc(NC(=O)c3ccc(-c4nccs4)cc3)c2O[C@H]1CN(C)C(=O)Nc1ccc(C(F)(F)F)cc1	T cruzi growth-1 119.7 (no result: IDH1 R132H inh) | T cruzi growth-2 inactive | T cruzi growth-3 inactive | NIH3T3 tox inactive | NIH3T3 tox 2 70.5
